Compound activity deposited in PubChem BioAssay by Sanford-Burnham Center for Chemical Genomics.
An excerpt weighted towards active compounds, which were near 1.4% of everything screened.
MT1-MMP act inh = MT1-MMP (human) activation inhibition; HT1080 RFP-PRO-GFP cells, GFP/RFP ratio fluorescence, overnight; percent of plate control window, DMSO zero; P50281; 0.061% of 360,000 active; GFP/RFP ratio change, % at 20 µM; AID 651647;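 active = GFP/RFP ratio change of at least 30% with cell ATP level not reduced by more than half and red fluorescence within 50% of control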
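Assay system: HT1080 cells carrying an RFP-PRO-GFP reporter | Dosing: Single dose of 20 µM compound, 1% DMSO final | Incubation: Cells overnight before dosing, compound overnight, 37 °C, 5% CO2 | Evaluation: GFP/RFP fluorescence ratio | Control set: DMSO and RFP-L50D-GFP cell wells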
CendR NRP1 mod = NRP-1/CendR interaction modulation; O14786; FAM-RPARPAR peptide binding to NRP-1, fluorescence polarization; inhibition, % at 25 µM; 0.85% of 360,000 active;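 active = inhibition or corrected inhibition above about 18%, plus a signal ratio from 0.5 to 1.5, limit read from the data, passing the limit was not always enough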
hiPSC survival = enhancers of human iPSC single-cell survival | 0.044% of 360,000 active | hiPSC single-cell survival, ATPlite luminescence; 100% = ROCK inhibitor wells, 0% = DMSO | survival enhancement, % at 20 µM | AID 602274; in the data active = survival enhancement above about 18%;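 also: cells exposed to compounds for 16 hours before the ATP read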
SKN-1 inh = blocks SKN-1 activity in C. elegans. C. elegans VP596 Pgst-4::GFP/RFP ratio, acrylamide-induced, 24 h. inhibition, % at 21.8 µM. 0.49% of 360,000 active;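 active = interference check ratio from 0.5 to 1.5 plus GFP to RFP signal ratio inhibition reaching or exceeding a fixed threshold, cut at about 30% in these data, passing the limit was not always enough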
* marks the source's active call; other numbers are inactive results.

SMILES	MT1-MMP act inh	CendR NRP1 mod	hiPSC survival	SKN-1 inh
Cc1ccc(CNC(=O)CS(=O)(=O)CC(=O)O)cc1	2	21*	3	14
Cc1cc(Br)cn2c(Cc3ccsc3)c(-c3ccccc3)nc12	-1	6	-2	37*
CCN(CC(=O)Nc1ccc(NC(C)=O)cc1)C(=O)c1ccc2ccccc2c1	1	1	0	6
CCn1c(SC(C)C(=O)NC2CCCc3ccccc32)nnc1-c1cccs1 (stereo not drawn)	4	34*	3	-23
Nc1nc(SCC(=O)NCC2CCCO2)[nH]c(=O)c1NC(=O)c1ccco1 (stereo not drawn)	7	6	2	-10
O=C(Nc1ccc(Cl)cc1)NC1CCCCC1	3	3	-1	8
O=C(CNC(=O)C12CC3CC(CC(C3)C1)C2)NC1=NCCS1	4	26*	2	5
CCCN1CCN(C(=O)CCCNC(=O)Cn2cnc3sc(C)c(C)c3c2=O)CC1	1	26*	0	-7
CC/C(=N\Nc1ccc([N+](=O)[O-])cc1)c1ccccc1	-11	-56	1	35*
CCCNC(=O)Nc1ccc2c(c1)nc(C)n2C	1	9	-1	1
CN(c1ccccc1)S(=O)(=O)c1cccc(NC(=O)c2ccncc2)c1	-2	-2	0	0
COC(=O)c1ccc(Cn2nc(C)c(Br)c2C)cc1	-2	12	-5	4
CC(C)OC(=O)c1ccc(NC(=O)c2ccccc2)cc1	-1	35*	-1	32
Cc1ccccc1-c1nnc(-c2ccccc2C)o1	0	-3	0	46*
O=C1c2ccc(-c3nc4ccccc4o3)cc2C(=O)N1Cc1ccccc1	-9	-21	-1	26
COc1ccc([C@@H](NC(=O)OC(C)(C)C)C(=O)OC(C)(C)C)cc1	-3	23	-1	23
O=C(Nc1ccccc1)C1CC(=O)N(C2CCCCC2)C1 (stereo not drawn)	0	-14	-2	42*
CN(C)/C=N/c1ncc(C(=O)c2ccc3ccccc3c2)s1	2	2	-1	-11
Cc1sc2ncn(CC(=O)NCCCC(=O)N3CCC(C(N)=O)CC3)c(=O)c2c1C	1	8	0	18
CCOC(=O)c1[nH]c(C)c(/C(O)=C2\C(=O)C(=O)N(CCCN3CCOCC3)C2c2cccnc2)c1C (stereo not drawn)	-2	-7	-2	5
CCOc1cc(/C=N/Nc2nc(Nc3ccccc3)nc(N3CCCCC3)n2)ccc1OCC(=O)O	3	4	1	3
CCN(CC)c1ccc(/C=N/NC(=S)NCc2ccco2)cc1	-3	-18	-1	7
CSCCC(NC(=O)c1ccccc1Br)C(=O)NCC(C)(C)N1CCOCC1 (stereo not drawn)	2	7	0	4
CCOc1cc2c(cc1OCC)C(C(=O)O)C(c1cc(OC)c(OC)c(OC)c1)N(C)C2=O (stereo not drawn)	0	4	1	36*
CCCn1nc([N+](=O)[O-])c(C(C#N)c2nc3ccccc3s2)c(Cl)c1=O (stereo not drawn)	21	34*	0	18
SMILES	MT1-MMP act inh	CendR NRP1 mod	hiPSC survival	SKN-1 inh
Cc1cccc(-c2cc(C(=O)Nc3c(C)n(C)n(-c4ccccc4)c3=O)c3ccccc3n2)c1	-2	33*	1	8
Cc1c(-n2c(CN3C(=O)c4ccccc4C3=O)nc3ccccc3c2=O)c(=O)n(-c2ccccc2)n1C	2	26*	-1	40*
Fc1ccc(-c2cnn3c(-c4ccncc4)ccnc23)cc1	1	-8	-2	41*
Cc1ccc(NC(=O)C(=O)c2ccc(C)cc2)cc1	-1	9	-1	37*
CC1(C)CC(=O)c2cnc(N3CCc4ccccc43)nc2C1	-3	28*	-1	3
O=C(CC1N=C2c3ccccc3N=C(SCc3ccc(Cl)cc3)N2C1=O)NCc1ccco1 (stereo not drawn)	-5	-33	0	14
CCC(C(=O)Nc1c(C)cc(C)cc1C)N1CCCCCC1 (stereo not drawn)	0	17	-1	3
COc1cc(/C=N/N=C2\CC3CCC2(C)C3(C)C)ccc1O (stereo not drawn)	-1	23*	2	-10
C=CCN=C(NC#N)SCc1ccccc1	10	36*	3	-21
O=C(O)c1ccc(NC2=C(Cl)C(=O)c3ccccc3C2=O)cc1	-1	29*	0	9
